The text below walks through data of ChEMBL document CHEMBL3046167, “Activity of meadowfoam (Limnanthes alba) seed meal glucolimnanthin degradation products against soilborne pathogens” (J Agric Food Chem, 2012).

A word on the mortality: it is the percentage killed. A word on the EC50: it is the concentration at which the effect is half-maximal.

Converted amounts (≈) assume the structure as drawn. The source made the active and inactive calls. No cut-off for these calls is given here.

Assay [1] deals with Globisporangium irregulare. As to the kind of experiment: Antiparasitic activity against Pythium irregulare assessed as culture diameter at 0.5 mg/ml after 24 hr. Format: functional. In short, it runs like this:
(§1)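 P. irregulare: 3-mm agar plugs from 1-week cultures (20 °C, dark) were placed in wells with water plus test solution in DMSO (final 2% DMSO). Exposure was 24 h at 25 °C in the dark. Plugs were then rinsed, blotted and placed on PDA with 250 mg/L ampicillin. Colony diameter was measured after 48 h at 20 °C, excluding dead plugs, and expressed as % of the water control. EC50 was derived by regression. Eight wells per concentration.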

For assay [2], the system named is Globisporangium irregulare. Description: Antiparasitic activity against Pythium irregulare assessed as culture diameter at 0.15 mg/ml after 24 hr. It is filed as functional. The method in brief: as §1
Assay [3] relates to Meloidogyne hapla. Description: Antiparasitic activity against Meloidogyne hapla J2 assessed as larvicidal activity for 24 hr measured after replacement with water. It is filed as functional, organism-based. The conditions noted are these: J2, 24 h. In short, it runs like this:
(§2)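 M. hapla J2 (tomato-cultured isolate) in 96-well plates, 40–60 J2 per well in water with test solution in DMSO (final DMSO 2% v/v). Incubated covered in the dark at 25 °C for 24 h, then mortality scored visually. Compounds were then removed and replaced with water, and mortality was rescored after another 24 h. EC50 was taken from dose-response regression. Eight wells per concentration; experiments were run at least twice.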

Assay [4] concerns Globisporangium irregulare. As to the kind of experiment: Antiparasitic activity against Pythium irregulare assessed as culture diameter after 24 hr. It is filed as functional, organism-based. In short, it runs like this: as §1
In assay [5] the test system is Meloidogyne hapla. Description: Antiparasitic activity against Meloidogyne hapla J2 assessed as larvicidal activity after 24 hr. Format: functional, organism-based. The conditions noted are these: J2, 24 h. In short, it runs like this: as §2
Assay [6] concerns Globisporangium irregulare. Description: Antiparasitic activity against Pythium irregulare assessed as culture diameter at <= 0.3 mg/ml after 24 hr. Format: functional, organism-based. The method in brief: as §1
In assay [7] the test system is Globisporangium irregulare. Description: Antiparasitic activity against Pythium irregulare assessed as culture diameter at 0.3 mg/ml after 24 hr. It is filed as functional. The method in brief:
as §1

Assay [8] has as its system Globisporangium irregulare. Description: Antiparasitic activity against Pythium irregulare assessed as culture diameter at 0.75 mg/ml after 24 hr. Format: functional. The method in brief:
as §1

Assay [9] concerns Globisporangium irregulare. Description: Antiparasitic activity against Pythium irregulare assessed as culture diameter at 0.05 mg/ml after 24 hr. Format: functional. In short, it runs like this:
as §1

Assay [10] deals with Verticillium dahliae. As to the kind of experiment: Antiparasitic activity against Verticillium dahliae assessed as culture diameter at 0.1 mg/ml after 24 hr. Format: functional. In short, it runs like this: (§3)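 V. dahliae: 3-mm plugs from 3-week cultures (20 °C, dark) were exposed for 24 h at 25 °C in wells of water with 2% DMSO and test compound. Plugs were then rinsed, blotted and plated on PDA with 250 mg/L ampicillin. Diameter was measured after 1 week at 20 °C, excluding non-growing plugs, and expressed as % of the water control. Eight wells per concentration.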

The test system of assay [11] is Verticillium dahliae. Description: Antiparasitic activity against Verticillium dahliae assessed as culture diameter at 0.02 mg/ml after 24 hr. It is filed as functional. In short, it runs like this: as §3
The subject of assay [12] is Verticillium dahliae. Description: Antiparasitic activity against Verticillium dahliae assessed as culture diameter at 0.05 mg/ml after 24 hr. It is filed as functional. The method in brief:
as §3

The test system of assay [13] is Globisporangium irregulare. Description: Antiparasitic activity against Pythium irregulare assessed as culture diameter at 0.025 mg/ml after 24 hr. Format: functional. The method in brief: as §1
Assay [14] deals with Globisporangium irregulare. Description: Antiparasitic activity against Pythium irregulare assessed as culture diameter at 0.075 mg/ml after 24 hr. It is filed as functional. The method in brief: as §1
The test system of assay [15] is Verticillium dahliae. Description: Antiparasitic activity against Verticillium dahliae assessed as culture diameter at 0.001 mg/ml after 24 hr. Format: functional. In short, it runs like this: as §3
Assay [16] has as its system Globisporangium irregulare. Description: Antiparasitic activity against Pythium irregulare assessed as culture diameter at 0.1 mg/ml after 24 hr. It is filed as functional. In short, it runs like this: as §1
The test system of assay [17] is Verticillium dahliae. As to the kind of experiment: Antiparasitic activity against Verticillium dahliae assessed as culture diameter at 0.005 mg/ml after 24 hr. It is filed as functional. In short, it runs like this:
as §3

Assay [18] relates to Verticillium dahliae. As to the kind of experiment: Antiparasitic activity against Verticillium dahliae assessed as culture diameter at 0.03 mg/ml after 24 hr. It is filed as functional. In short, it runs like this: as §3
For assay [19], the system named is Verticillium dahliae. As to the kind of experiment: Antiparasitic activity against Verticillium dahliae assessed as culture diameter at 0.08 mg/ml after 24 hr. Format: functional. The method in brief:
as §3

The test system of assay [20] is Globisporangium irregulare. As to the kind of experiment: Antiparasitic activity against Pythium irregulare assessed as culture diameter at 0.2 mg/ml after 24 hr. Format: functional. The method in brief: as §1
In assay [21] the test system is Verticillium dahliae. As to the kind of experiment: Antiparasitic activity against Verticillium dahliae assessed as culture diameter at 0.2 mg/ml after 24 hr. Format: functional. The method in brief:
as §3

Assay [22] concerns Verticillium dahliae. Description: Antiparasitic activity against Verticillium dahliae assessed as culture diameter after 24 hr. Format: functional, organism-based. The method in brief: as §3
Assay [23] has as its system Verticillium dahliae. As to the kind of experiment: Antiparasitic activity against Verticillium dahliae assessed as culture diameter at 0.01 mg/ml after 24 hr. Format: functional. The method in brief:
as §3

Assay [24] concerns Globisporangium irregulare. Description: Antiparasitic activity against Pythium irregulare assessed as culture morality after 24 hr. It is filed as functional, organism-based. In short, it runs like this:
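P. irregulare plugs were exposed in wells to compounds in 2% DMSO for 24 h at 25 °C, then rinsed and plated on ampicillin-amended PDA. Plugs failing to grow were counted as dead, giving percentage mortality per treatment. EC50 was estimated from dose-response regression. Eight replicate wells per concentration; experiments were run at least twice.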

With `COc1cccc(CC(N)=S)c1`, in assay [1], the mortality at 500 µg/mL was determined as 0%. Besides, the mortality at 150 µg/mL in assay [2] is 0%. For the same compound, the EC50 in assay [3] is 584 µg/mL (≈ 3220 µM); in assay [4], 750 µg/mL (≈ 4140 µM); in assay [5] it was 245 µg/mL (≈ 1350 µM). In assay [6], the result was inactive. Also, in assay [7], the mortality at 300 µg/mL was determined as 0%. Further, in assay [8], the mortality at 750 µg/mL stood at 0%. Besides, the mortality at 50 µg/mL in assay [9] came to 0%.

For the compound `COc1cccc(CN=C=S)c1` [3-METHOXYBENXYL ISOTHIOCYANATE], the mortality at 100 µg/mL in assay [10] stood at 50%; in [16] it was 63%. In assay [11], the mortality at 20 µg/mL is 0%. The mortality at 50 µg/mL in assay [12] is 19%; in assay [9] it was 54%. In [13], the mortality at 25 µg/mL turned out to be 0%. Besides, in assay [14], the mortality at 75 µg/mL stood at 56%. Further, in assay [2], the mortality at 150 µg/mL came out at 88%. Also, the mortality at 1 µg/mL in assay [15] was 0%. Also, the 50% effective concentration (EC50) in assay [3] amounted to 3 µg/mL (≈ 16.7 µM); in assay [5], 2 µg/mL (≈ 11.2 µM); in [22] it was 100 µg/mL (≈ 558 µM); in assay [24], 50 µg/mL (≈ 279 µM). In [17], the mortality at 5 µg/mL amounted to 0%. Also, the mortality at 30 µg/mL in [18] amounted to 0%. For the same compound, the mortality at 80 µg/mL in assay [19] amounted to 7%. Besides, the results for the mortality at 200 µg/mL in assay [20] and in assay [21] were 88% and 69%, respectively. Also, in [23], the mortality at 10 µg/mL turned out to be 0%.
